# Where a name gives a salt, the structure may show the parent alone. Activity calls are given as the source filed them. No cut-off for these calls is given here.
# Legend:
# [1] = test system: HL-60; assay: Cytotoxicity against human HL60 cells assessed as reduction in cell viability at 100 uM after 72 hrs by Alamar blue assay; format: functional, cell-based
# Method in brief: (§1)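 HL-60 cells in log phase, 4 × 10^4 cells/well in RPMI/10% FBS, were treated with a 1:100 dilution of aqueous stocks (1% ddH2O vehicle), final 1–100 μM, for 72 h at 37 °C. AlamarBlue was added for 4.5 h in the dark and fluorescence read at 544/590 nm. Viability is blank-corrected and given as % of vehicle. IC50 comes from sigmoidal dose–response fits. Triplicate wells, at least three experiments.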
# [2] = test system: HL-60; assay: Cytotoxicity against human HL60 cells assessed as reduction in cell viability after 72 hrs by Alamar blue assay; format: functional, cell-based; conditions: HL-60, 72 h; method in brief: as §1
# [3] = test system: Salmonidae; assay: Binding affinity to salmon sperm DNA assessed as change in melting temperature at 15 uM by thermal denaturation assay
# [4] = test system: MCF7; assay: Cytotoxicity against human MCF7 cells assessed as reduction in cell viability at 100 uM after 72 hrs by Alamar blue assay; format: functional
# Method in brief: (§2)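 MCF-7 cells in MEM/10% FBS with nonessential amino acids, 10,000/well, were preincubated 24 h, then treated for 72 h at 37 °C with a 1:100 dilution of aqueous stocks (1% ddH2O vehicle). AlamarBlue was added for 4.5 h in the dark and fluorescence read at 544/590 nm. Viability is blank-corrected and given as % of vehicle. IC50 comes from a sigmoidal dose–response fit. Triplicate wells, at least three experiments.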
# [5] = test system: MCF7; assay: Cytotoxicity against human MCF7 cells assessed as reduction in cell viability after 72 hrs by Alamar blue assay; format: functional, cell-based; conditions: MCF7, 72 h; method in brief: as §2
# [6] = test system: DNA; assay: Binding affinity to calf thymus DNA assessed as change in melting temperature; format: nucleic-acid assay; conditions: Bos taurus
# [7] = Cytotoxicity against human Kelly cells assessed as reduction in cell viability 30 uM after 72 hrs by Alamar blue assay; format: functional
# Method in brief: (§3)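 Kelly neuroblastoma cells in RPMI/10% FBS, 6000/well, were preincubated 24 h, then given a 1:100 dilution of aqueous stocks (1% ddH2O vehicle) for 72 h at 37 °C. AlamarBlue was added for 4.5 h in the dark and fluorescence read at 544/590 nm. Viability is blank-corrected and given as % of vehicle. IC50 comes from a sigmoidal fit. Triplicate wells, at least three experiments.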
# [8] = Cytotoxicity against human Kelly cells assessed as reduction in cell viability 40 uM after 72 hrs by Alamar blue assay; format: functional; method in brief: as §3
# [9] = Cytotoxicity against human Kelly cells assessed as reduction in cell viability 50 uM after 72 hrs by Alamar blue assay; format: functional; method in brief: as §3
# [10] = Cytotoxicity against human Kelly cells assessed as reduction in cell viability 100 uM after 72 hrs by Alamar blue assay; format: functional; method in brief: as §3
# [11] = Cytotoxicity against human Kelly cells assessed as reduction in cell viability after 72 hrs by Alamar blue assay; format: functional, cell-based; method in brief: as §3
# [12] = Dissociation constant, pKa of the compound; format: physicochemical
# [13] = test system: HL-60; assay: Cell cycle arrest in human HL60 cells assessed as accumulation at Gn phase at 50 uM by flow cytometric analysis; format: functional, cell-based; conditions: TDE = time-dependent effect
# [14] = test system: HL-60; assay: Cell cycle arrest in human HL60 cells assessed as accumulation at G2/M phase at 50 uM by flow cytometric analysis; format: functional, cell-based; conditions: TDE = time-dependent effect
# [15] = test system: HL-60; assay: Cell cycle arrest in human HL60 cells assessed as accumulation at S phase at 50 uM by flow cytometric analysis; format: functional, cell-based; conditions: TDE = time-dependent effect
# [16] = test system: HL-60; assay: Cell cycle arrest in human HL60 cells assessed as accumulation at G0/G1 phase at 50 uM by flow cytometric analysis; format: functional, cell-based; conditions: TDE = time-dependent effect
# [17] = test system: HL-60; assay: Cell cycle arrest in human HL60 cells assessed as accumulation at preG1 phase at 50 uM by flow cytometric analysis; format: functional, cell-based; conditions: TDE = time-dependent effect
# [18] = test system: HL-60; assay: Cell cycle arrest in human HL60 cells assessed as accumulation at Gn phase at 50 uM after 72 hrs by flow cytometric analysis (reference value: 3.43 +/- 0.48%); format: functional
# [19] = test system: HL-60; assay: Cell cycle arrest in human HL60 cells assessed as accumulation at S phase at 50 uM after 72 hrs by flow cytometric analysis (reference value: 23.58 +/- 1.38%); format: functional
# [20] = test system: HL-60; assay: Cell cycle arrest in human HL60 cells assessed as accumulation at G0/G1 phase at 50 uM after 72 hrs by flow cytometric analysis (reference value: 59.5 +/- 1.50%); format: functional
# [21] = test system: HL-60; assay: Cell cycle arrest in human HL60 cells assessed as accumulation at preG1 phase at 50 uM after 72 hrs by flow cytometric analysis (reference value: 2.21 +/- 0.57%); format: functional
# [22] = test system: HL-60; assay: Cell cycle arrest in human HL60 cells assessed as accumulation at Gn phase at 50 uM after 48 hrs by flow cytometric analysis (reference value: 3.02 +/- 0.56%); format: functional
# [23] = test system: HL-60; assay: Cell cycle arrest in human HL60 cells assessed as accumulation at G2/M phase at 50 uM after 48 hrs by flow cytometric analysis (reference value: 11.35 +/- 1.05%); format: functional
# [24] = test system: HL-60; assay: Cell cycle arrest in human HL60 cells assessed as accumulation at S phase at 50 uM after 48 hrs by flow cytometric analysis (reference value: 24.29 +/- 1.37%); format: functional
# [25] = test system: HL-60; assay: Cell cycle arrest in human HL60 cells assessed as accumulation at preG1 phase at 50 uM after 48 hrs by flow cytometric analysis (reference value: 1.41 +/- 0.32%); format: functional
# [26] = test system: HL-60; assay: Cell cycle arrest in human HL60 cells assessed as accumulation at G0/G1 phase at 50 uM after 48 hrs by flow cytometric analysis (reference value: 58.77 +/- 2.33%); format: functional
# [27] = test system: HL-60; assay: Cell cycle arrest in human HL60 cells assessed as accumulation at Gn phase at 50 uM after 24 hrs by flow cytometric analysis (reference value: 2.96 +/- 0.79%); format: functional
# [28] = test system: HL-60; assay: Cell cycle arrest in human HL60 cells assessed as accumulation at G2/M phase at 50 uM after 24 hrs by flow cytometric analysis (reference value: 16.73 +/- 0.59%); format: functional
# [29] = test system: HL-60; assay: Cell cycle arrest in human HL60 cells assessed as accumulation at S phase at 50 uM after 24 hrs by flow cytometric analysis (reference value: 24.46 +/- 1.15%); format: functional
# [30] = test system: HL-60; assay: Cell cycle arrest in human HL60 cells assessed as accumulation at G0/G1 phase at 50 uM after 24 hrs by flow cytometric analysis (reference value: 56.05 +/- 1.40%); format: functional
# [31] = test system: HL-60; assay: Cell cycle arrest in human HL60 cells assessed as accumulation at preG1 phase at 50 uM after 24 hrs by flow cytometric analysis (reference value: 0.81 +/- 0.11%); format: functional
# [32] = test system: HL-60; assay: Cell cycle arrest in human HL60 cells assessed as accumulation at G2/M phase at 50 uM after 72 hrs by flow cytometric analysis (reference value: 10.53 +/- 0.81%); format: functional
# [33] = Binding affinity to poly(dA-dT)2 (unknown origin) assessed as change in melting temperature
smiles,measurement,setting,value
N/C(=N\O)Nc1ccc(C(=O)c2ccc(N/C(N)=N/O)cc2)cc1,Activity,[1],inactive
same,IC50,[2],> 100 µM
same,ΔTm,[3],0 °C
N/C(=N\O)Nc1ccc(CCc2ccc(N/C(N)=N/O)cc2)cc1,ΔTm,[3],0 °C
Cl.N/C(=N\O)Nc1ccc(Cc2ccc(N/C(N)=N/O)cc2)cc1,Activity,[4],29.8%
same,IC50,[5],> 100 µM
same,IC50,[2],71.3 µM
same,ΔTm,[3],0 °C
N=C(N)c1ccc(OCCCCCOc2ccc(C(=N)N)cc2)cc1,ΔTm,[6],10.7 °C
N/C(=N\O)Nc1ccc(NC(=O)c2ccc(N/C(N)=N/O)cc2)cc1,ΔTm,[3],1 °C
N/C(=N\O)c1ccc(OCCCCCOc2ccc(/C(N)=N/O)cc2)cc1,ΔTm,[6],0.2 °C
Cl.N/C(=N\O)Nc1ccc(Oc2ccc(N/C(N)=N/O)cc2)cc1,Activity,[7],76.2%
same,Activity,[8],86.4%
same,Activity,[9],89.9%
same,Activity,[10],95.8%
same,Activity,[4],53%
same,IC50,[11],12.2 µM
same,IC50,[5],45.2 µM
same,IC50,[2],65.5 µM
same,pKa,[12],8.3
same,ΔTm,[3],1 °C
Cl.N/C(=N\O)Nc1ccc(Sc2ccc(N/C(N)=N/O)cc2)cc1,Activity,[13],tde
same,Activity,[14],tde
same,Activity,[15],tde
same,Activity,[16],tde
same,Activity,[17],tde
same,Activity,[18],2.1%
same,Activity,[19],15.99%
same,Activity,[20],44.8%
same,Activity,[21],22.2%
same,Activity,[22],1.94%
same,Activity,[23],10.78%
same,Activity,[24],21.71%
same,Activity,[25],6.44%
same,Activity,[26],56.62%
same,Activity,[27],2.35%
same,Activity,[28],14.57%
same,Activity,[29],25.85%
same,Activity,[30],55.9%
same,Activity,[31],1.53%
same,Activity,[32],14.54%
same,Activity,[7],79.4%
same,Activity,[8],93.9%
same,Activity,[9],95%
same,Activity,[10],96.8%
same,Activity,[4],23.1%
same,IC50,[11],8.6 µM
same,IC50,[5],> 100 µM
same,IC50,[2],46.4 µM
same,ΔTm,[3],1 °C
N=C(N)c1ccc(-c2ccc(-c3ccc(C(=N)N)cc3)o2)cc1 [FURAMIDINE HYDROCHLORIDE],ΔTm,[33],26.2 °C
same,IC50,[11],27.4 µM
same,IC50,[5],92.8 µM
same,IC50,[2],77.6 µM
same,pKa,[12],10.4
